Data taken from ChEMBL document CHEMBL4041520, “Novel pyrimidine-2,4-dione-1,2,3-triazole and furo[2,3-d]pyrimidine-2-one-1,2,3-triazole hybrids as potential anti-cancer agents: Synthesis, computational and X-ray analysis and biological evaluation” (Eur J Med Chem, 2017).
Activity calls are given as the source filed them. No cut-off for these calls is given here.

Assays:
SW-620 = test: Antiproliferative activity against human SW620 cells after 72 hrs by MTT assay; assay type: functional, cell-based; details: SW-620, 72 h
In short: (§1)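 Monolayers grown in DMEM with 10% FBS and 2 mM L-glutamine at 37 °C, 5% CO2. Cells seeded at 5000 per well on day 0. Compounds added in five 10-fold dilutions (0.01–100 µM), DMSO ≤0.1%, for 72 h. MTT absorbance converted to percentage growth versus untreated wells. IC50 by linear regression of the dose-response curve; highest concentration reported when not reached. Quadruplicate points, three experiments.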

HeLa [1] = test: Induction of apoptosis in human HeLa cells assessed as late apoptotic cells at 2 times antiproliferative IC50 after 48 hrs by Annexin-V FITC/propidium iodide staining based fluorescence microscopic method (reference value: 2.3%); assay type: functional
In short: (§2)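 Cells seeded in 8-well chamber slides and exposed to compound at 2× IC50 for 48 h. After washing in incubation buffer, Annexin-V-FITC labelling for 15 min at room temperature. Cells fixed with 20% glycerol; PI used as nuclear stain. Scored by fluorescence microscopy as viable (PI-/AnnV-), early apoptotic (PI-/AnnV+), late apoptotic/primary necrotic (PI+/AnnV+) or secondary necrotic (PI+) percentages.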

NIH3T3 = test: Antiproliferative activity against mouse NIH/3T3 cells after 72 hrs by MTT assay; assay type: cell-based; details: NIH3T3, 72 h; in short: as §1
HeLa [2] = test: Induction of apoptosis in human HeLa cells assessed as early apoptotic cells at 2 times antiproliferative IC50 after 48 hrs by Annexin-V FITC/propidium iodide staining based fluorescence microscopic method (reference value: 20.4%); assay type: functional; in short: as §2
[3] = Mitochondrial toxicity in human HepG2 cells grown in presence of glucose; assay type: cell-based
HeLa [4] = test: Induction of apoptosis in human HeLa cells assessed as viable cells at 2 times antiproliferative IC50 after 48 hrs by Annexin-V FITC/propidium iodide staining based fluorescence microscopic method (reference value: 75%); assay type: functional; in short: as §2
[5] = target: Wee1-like protein kinase (Homo sapiens) (UniProt P30291); test: Inhibition of Wee-1 kinase in human HeLa cells assessed as downregulation of ASAH at 2 times antiproliferative IC50 after 48 hrs by Western blot method; assay type: cell-based
Chain of Wee1-like protein kinase (Homo sapiens) (P30291 whole entry, looked up): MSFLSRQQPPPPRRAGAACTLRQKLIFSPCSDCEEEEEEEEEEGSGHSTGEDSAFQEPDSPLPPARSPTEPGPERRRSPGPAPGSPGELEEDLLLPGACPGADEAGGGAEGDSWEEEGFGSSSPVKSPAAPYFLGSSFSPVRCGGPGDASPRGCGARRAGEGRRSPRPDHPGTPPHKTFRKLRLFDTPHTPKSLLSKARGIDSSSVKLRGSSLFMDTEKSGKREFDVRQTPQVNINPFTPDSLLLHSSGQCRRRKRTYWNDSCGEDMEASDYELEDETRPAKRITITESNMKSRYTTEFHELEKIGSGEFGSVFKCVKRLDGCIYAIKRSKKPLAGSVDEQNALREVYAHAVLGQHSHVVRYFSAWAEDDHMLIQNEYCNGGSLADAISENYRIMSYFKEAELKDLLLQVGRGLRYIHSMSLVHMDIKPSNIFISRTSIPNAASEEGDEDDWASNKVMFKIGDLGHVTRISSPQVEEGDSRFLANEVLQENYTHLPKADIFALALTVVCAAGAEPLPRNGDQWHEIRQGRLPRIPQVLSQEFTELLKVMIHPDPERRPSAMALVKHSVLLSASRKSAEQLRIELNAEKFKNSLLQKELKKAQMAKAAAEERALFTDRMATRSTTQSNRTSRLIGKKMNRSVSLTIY
In short: (§3)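 Cells seeded at 200000 per well and treated at 2× IC50 for 48 h. Lysed in RIPA buffer with protease inhibitors. 50 µg protein run on 12% Tris-glycine gels and transferred to PVDF. Blocked in 4% BSA/TBST, probed overnight at 4 °C with anti-p-SK1, ASAH1 or p-Wee1, then HRP secondary. Chemiluminescent detection; densitometry normalized to alpha-tubulin. Two independent experiments, mean ± SD.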

[6] = Mitochondrial toxicity in human HepG2 cells grown in presence of galactose; assay type: cell-based
In short: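 HepG2 kept for more than 5 passages in glucose-free DMEM with 10 mM galactose, 2 mM glutamine, 5 mM HEPES, 10% FBS and 1 mM sodium pyruvate.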

[7] = target: Wee1-like protein kinase (Homo sapiens) (UniProt P30291); test: Inhibition of Wee-1 kinase in human HeLa cells assessed as reduction in SK1 phosphorylation at 2 times antiproliferative IC50 after 48 hrs by Western blot method; assay type: cell-based; in short: as §3
A549 = test: Antiproliferative activity against human A549 cells after 72 hrs by MTT assay; assay type: functional, cell-based; details: A549, 72 h; in short: as §1
[8] = target: Wee1-like protein kinase (Homo sapiens) (UniProt P30291); test: Inhibition of Wee-1 kinase phosphorylation in human HeLa cells at 2 times antiproliferative IC50 after 48 hrs by Western blot method; assay type: cell-based; in short: as §3
CFPAC-1 = test: Antiproliferative activity against human CFPAC-1 cells after 72 hrs by MTT assay; assay type: functional, cell-based; details: CFPAC-1, 72 h; in short: as §1
HepG2 [9] = test: Antiproliferative activity against human HepG2 cells after 72 hrs by MTT assay; assay type: functional, cell-based; details: HepG2, 72 h; in short: as §1
HeLa [10] = test: Induction of apoptosis in human HeLa cells assessed as secondary necrotic cells at 2 times antiproliferative IC50 after 48 hrs by Annexin-V FITC/propidium iodide staining based fluorescence microscopic method (reference value: 2.3%); assay type: functional; in short: as §2
HeLa [11] = test: Antiproliferative activity against human HeLa cells after 72 hrs by MTT assay; assay type: functional, cell-based; in short: as §1
HepG2 [12] = test: Induction of apoptosis in human HepG2 cells assessed as late apoptotic cells at 2 times antiproliferative IC50 after 48 hrs by Annexin-V FITC/propidium iodide staining based fluorescence microscopic method relative to control; assay type: functional; in short: as §2
HepG2 [13] = test: Induction of apoptosis in human HepG2 cells assessed as viable cells at 2 times antiproliferative IC50 after 48 hrs by Annexin-V FITC/propidium iodide staining based fluorescence microscopic method (reference value: 94.2%); assay type: functional; in short: as §2
HepG2 [14] = test: Induction of apoptosis in human HepG2 cells assessed as secondary necrotic cells at 2 times antiproliferative IC50 after 48 hrs by Annexin-V FITC/propidium iodide staining based fluorescence microscopic method (reference value: 5.2%); assay type: functional; in short: as §2
HepG2 [15] = test: Induction of apoptosis in human HepG2 cells assessed as early apoptotic cells at 2 times antiproliferative IC50 after 48 hrs by Annexin-V FITC/propidium iodide staining based fluorescence microscopic method (reference value: 0.6%); assay type: functional; in short: as §2
[16] = target: Wee1-like protein kinase (Homo sapiens) (UniProt P30291); test: Inhibition of Wee-1 kinase in human HepG2 cells assessed as downregulation of ASAH at 2 times antiproliferative IC50 after 48 hrs by Western blot method; assay type: cell-based; in short: as §3
[17] = target: Wee1-like protein kinase (Homo sapiens) (UniProt P30291); test: Inhibition of Wee-1 kinase in human HepG2 cells assessed as reduction in SK1 phosphorylation at 2 times antiproliferative IC50 after 48 hrs by Western blot method; assay type: cell-based; in short: as §3
[18] = target: Wee1-like protein kinase (Homo sapiens) (UniProt P30291); test: Inhibition of Wee-1 kinase phosphorylation in human HepG2 cells at 2 times antiproliferative IC50 after 48 hrs by Western blot method; assay type: cell-based; in short: as §3

| SMILES | IC50 (SW-620) | IC50 (NIH3T3) | IC50 [3] | IC50 [6] | IC50 (A549) | IC50 (CFPAC-1) | IC50 (HepG2 [9]) | IC50 (HeLa [11]) | Activity (HepG2 [12]) | Activity (HepG2 [13]) | Activity (HepG2 [14]) | Activity (HepG2 [15]) | inhibition [16] | inhibition [17] | inhibition [18] | further results |
| --- | --- | --- | --- | --- | --- | --- | --- | --- | --- | --- | --- | --- | --- | --- | --- | --- |
| O=c1c(Br)cn(Cc2cn(-c3ccccc3F)nn2)c(=O)n1Cc1cn(-c2ccccc2F)nn1 | 7.86 µM | 0.59 µM | 7.11 µM | 4.67 µM | 5.33 µM | 4.53 µM | 7.11 µM | 1.64 µM | – | – | – | – | – | – | – | Activity (HeLa [1]): 1.8%; Activity (HeLa [2]): 23.9%; Activity (HeLa [4]): 71.3%; inhibition [5]: inactive; inhibition [7]: inactive; inhibition [8]: inactive; Activity (HeLa [10]): 3% |
| O=c1c(Br)cn(Cc2cn(-c3ccc(F)cc3)nn2)c(=O)n1Cc1cn(-c2ccc(F)cc2)nn1 | 9.82 µM | 0.07 µM | 4.78 µM | 4.57 µM | 25.4 µM | 6.87 µM | 4.47 µM | 12.6 µM | 0% | 72.9% | 0.5% | 26.6% | inactive | inactive | Active | – |
| O=c1c(Br)cn(Cc2cn(-c3ccc(Cl)cc3)nn2)c(=O)n1Cc1cn(-c2ccc(Cl)cc2)nn1 | 5.63 µM | 0.37 µM | 3.82 µM | 7.1 µM | 7.41 µM | 5.92 µM | 3.62 µM | 6.13 µM | 0% | 50% | 15.2% | 34.8% | Active | Active | Active | – |
